Source: PubChem (several laboratories)
A selection: hits, their analogues and other compounds. The true share with any hit is near 1.3%.
CHT allo act – CHT positive allosteric modulators, primary screen, cell-based, membrane potential dye, choline EC20. High affinity choline transporter 1 (Homo sapiens), Q9GZV3. CHT-expressing cells; hits give high values; LV-AA mutant CHT in HEK293 cells. B-score at 10 µM. hit rate 0.49% among 310,000. AID 488977, 2010;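 active means initial fluorescence not abnormally high and integrated response B-score, plate-corrected, over 3 SD above library mean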
proCasp7 act – procaspase-7 activators, primary screen, counter-screen for procaspase-3 activator project, biochemical, absorbance, HTS, human | AID 463210, 2010 | activation, % at 8.5 µM | recombinant procaspase-7, Ac-DEVD-pNA absorbance 405 nm; D23A/D198A/D206A triple mutant, cannot self-cleave; scale: DMSO 0, 5 µM enzyme 100 | Caspase-7 (Homo sapiens), P55210 | hit rate 0.093% among 330,000;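 active means percent activation above the screen-wide mean plus 3 SD, cut at about 25% in these data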
Target sequence (P55210 whole entry D23A/D198A/D206A): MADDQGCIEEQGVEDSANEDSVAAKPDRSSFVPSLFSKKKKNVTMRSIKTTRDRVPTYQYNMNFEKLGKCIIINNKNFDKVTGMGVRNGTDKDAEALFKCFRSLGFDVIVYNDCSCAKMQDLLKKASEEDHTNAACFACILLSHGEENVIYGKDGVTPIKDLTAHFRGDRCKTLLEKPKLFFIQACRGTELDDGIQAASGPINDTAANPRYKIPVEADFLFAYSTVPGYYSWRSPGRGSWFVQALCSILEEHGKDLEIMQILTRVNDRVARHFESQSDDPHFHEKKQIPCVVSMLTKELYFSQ
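System: Procaspase-7 triple mutant (PC-7 D3A); measure: % activation from two-timepoint absorbance difference, scaled to controls; times: 1 h compound preincubation, 2 h substrate cleavage, 25 °C; also added: Ac-DEVD-pNA substrate, 400 µM as added; measured by: Epi-absorbance of released pNA at 405 nm, two timepoints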
proCasp3 act – activators of human procaspase-3 D3A mutant, primary screen, biochemical, absorbance, PC-3 D3A mutant, single concentration; Caspase-3 (Homo sapiens), P42574; recombinant procaspase-3 D3A, Ac-DEVD-pNA absorbance 405 nm; activation, % at 8.5 µM; hit rate 0.11% among 330,000; AID 463141, 2010;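 active means activation above the mean of all tested compounds plus 3 SD, cut at about 21% in these data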;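 further: 0% = DMSO alone and 100% = DMSO wells spiked with extra 5 µM PC-3 D3A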
Target sequence (P42574 whole entry D9A/D28A/D175A): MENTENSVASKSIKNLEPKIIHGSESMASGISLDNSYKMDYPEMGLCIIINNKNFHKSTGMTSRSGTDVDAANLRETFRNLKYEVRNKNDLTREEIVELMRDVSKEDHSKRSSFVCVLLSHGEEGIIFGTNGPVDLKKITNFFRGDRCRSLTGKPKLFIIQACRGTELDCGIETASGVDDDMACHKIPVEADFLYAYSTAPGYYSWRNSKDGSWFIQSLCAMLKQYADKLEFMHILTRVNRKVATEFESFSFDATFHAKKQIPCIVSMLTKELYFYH
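Evaluation: percent activation relative to control range; Material: Procaspase-3 D3A mutant, all three cleavage aspartates alanine; Compound: single dose, 8.5 µM nominal compound, 0.8% DMSO; Replication: one well per compound; Signal: absorbance at 405 nm, 0 and 120 min; Schedule: 1 h preincubation plus 2 h reaction at 25 °C.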
CHT block – inhibitors of human choline transporter CHT | High affinity choline transporter 1 (Homo sapiens), Q9GZV3 | AID 488975, 2010 | CHT-expressing cells, membrane potential dye, choline response; hits give low values | B-score at 10 µM | hit rate 0.86% among 310,000;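 active means B-score over 3 SD under the library average, and starting fluorescence ratio not unusually high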;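 further: choline stimulus applied at its EC90 after an EC20 pre-addition; B-score computed on integrated fluorescence ratio after choline addition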
CHT inh conf – CHT inhibitors, confirmation, cell-based, membrane potential dye, duplicate; CHT activity remaining % of control (hits give low values), % at 10 µM; hit rate 70% among 2,400; CHT-expressing cells, choline membrane potential dye; LV-to-AA substituted CHT, HEK293 cells; shares compounds with CHT block; AID 493221, 2011;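 active means choline transporter activity left, mean of duplicates at 10 µM, below buffer-only control mean minus 3 SD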;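 further: depolarization triggered by choline at its EC90 following an EC20 pre-addition; 0% = hemicholinium-3 full block and 100% = buffer-only control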
HEK293 MPD ctr – membrane potential effects in parental HEK293, counter-screen for CHT inhibitor project, cell-based, membrane potential dye | shares compounds with CHT block | choline response; active = decrease or increase beyond buffer ±3SD | membrane potential ratio readout (active if shifted either direction beyond buffer ±3SD; no single direction) at 10 µM | hit rate 4% among 2,400;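 further: parental cells lack the transporter so any hit is non-specific; ratio is peak minus trough fluorescence over baseline after EC90 choline challenge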
Numbers without * were called inactive.

How did CCN1CCN(c2nc3c(c(=O)n(C)c(=O)n3C)n2CCSc2ncccn2)CC1 do in these assays?
CHT allo act: inactive; proCasp7 act: 12; proCasp3 act: 7; CHT block: -7.5*

What do the screens show for `N#CC12CCCCC1CC1CCCCC1(C#N)N2N` (stereo unspecified)?
CHT allo act: inactive; proCasp7 act: -8; proCasp3 act: -4; CHT block: inactive

How did CC1CCC(NC(=O)Cn2cnc3sccc3c2=O)CC1 (stereo unspecified) do in these assays?
proCasp7 act: 3; proCasp3 act: -4

Results for COc1ccc(CN(C)c2ncnc3sccc23)c(OC)c1OC ?
CHT allo act: inactive; proCasp7 act: 0; proCasp3 act: -2; CHT block: inactive; CHT inh conf: 65%*; HEK293 MPD ctr: inactive

Results for C=CCOc1ccccc1CNCCc1ccc(S(N)(=O)=O)cc1 ?
CHT allo act: inactive; proCasp7 act: -5; proCasp3 act: 0; CHT block: inactive

How did CC(Nc1cc(N2CCNCC2)ccc1[N+](=O)[O-])c1ccccc1 (stereo unspecified) do in these assays?
CHT allo act: inactive; proCasp7 act: 1; proCasp3 act: -5; CHT block: -6.4*; CHT inh conf: 35%*; HEK293 MPD ctr: 2.7*

How did CCOc1ccc(C(CC(=O)O)NC(=O)C2c3ccccc3Oc3ccccc32)cc1 (stereo unspecified) do in these assays?
CHT allo act: inactive; proCasp7 act: -4; proCasp3 act: -5; CHT block: inactive

Results for Cc1cc(=O)[nH]c(SCCOc2ccc3c(c2)CCC3)n1 ?
CHT allo act: inactive; proCasp7 act: -4; proCasp3 act: 4; CHT block: inactive

What do the screens show for `COc1cccc(OCC(O)CN2CCC(CN3C(=O)c4cccc5cccc(c45)C3=O)CC2)c1` (stereo unspecified)?
CHT allo act: inactive; proCasp7 act: 18; proCasp3 act: -7; CHT block: inactive

How did CNC(=O)CSCc1cnn(-c2ccccc2)c1-n1cccc1 do in these assays?
CHT allo act: inactive; proCasp7 act: 2; proCasp3 act: 4; CHT block: inactive

How did S=C(NCC1CCCO1)Nc1cc(Cl)c(Cl)cc1Cl (stereo unspecified) do in these assays?
CHT allo act: inactive; proCasp7 act: 2; proCasp3 act: 12; CHT block: -9.9*; CHT inh conf: 41%*; HEK293 MPD ctr: inactive

What do the screens show for `O=C(O)c1[nH]c2ccccc2c1CC(=O)N1CCN(c2ccccc2)CC1`?
CHT allo act: inactive; proCasp7 act: 11; proCasp3 act: -4; CHT block: inactive

What do the screens show for `CCSc1nnc(NC(=O)C(C)(C(F)(F)F)C(F)(F)F)s1`?
CHT allo act: inactive; proCasp7 act: -4; proCasp3 act: 4; CHT block: -8.8*; CHT inh conf: 70%*; HEK293 MPD ctr: inactive

How did COc1ccc(CCC(=O)Nc2ncc(C)s2)cc1 do in these assays?
CHT allo act: inactive; proCasp7 act: 11; proCasp3 act: -7; CHT block: inactive

Results for CS(=O)(=O)n1nc(OC(=O)c2cccc3ccccc23)cc1N ?
CHT allo act: inactive; proCasp7 act: -21; proCasp3 act: -12; CHT block: -5.4*; CHT inh conf: 63%*; HEK293 MPD ctr: inactive

What do the screens show for `COc1cc2nc(CCc3ccccc3)oc(=O)c2cc1OC`?
CHT allo act: inactive; proCasp7 act: 10; proCasp3 act: 0; CHT block: inactive

How did Cc1ccc(S(=O)(=O)Nc2nc3ccccc3nc2NCc2ccco2)cc1C do in these assays?
CHT allo act: inactive; proCasp7 act: -6; proCasp3 act: -12; CHT block: -5*; CHT inh conf: inactive; HEK293 MPD ctr: inactive

What do the screens show for `Cc1cccc(N2CCN(C(=O)C3CCN(c4ncnc5c4nc4n5CCCCC4)CC3)CC2C)c1` (stereo unspecified)?
CHT allo act: inactive; proCasp7 act: -10; proCasp3 act: 2; CHT block: -5*; CHT inh conf: 43%*; HEK293 MPD ctr: inactive

What do the screens show for `CN1CCN(C(=O)c2cc(Cl)ccc2Cl)CC1`?
CHT allo act: inactive; proCasp7 act: 7; proCasp3 act: 6; CHT block: inactive

What do the screens show for `CCCCn1c(N)c(N(CCOC)C(=O)c2ccc3c(c2)OCCO3)c(=O)[nH]c1=O`?
CHT allo act: inactive; proCasp7 act: 8; proCasp3 act: 5; CHT block: inactive

What do the screens show for `O=C(NCC(c1cccnc1)N1CCN(c2ccccc2F)CC1)c1cccc(Cl)c1` (stereo unspecified)?
CHT allo act: inactive; proCasp7 act: 9; proCasp3 act: 5; CHT block: -6.9*; CHT inh conf: inactive; HEK293 MPD ctr: inactive

Results for COc1ccc(C(=O)C2CCCN(C(=O)c3noc4c3CCCC4)C2)cc1F (stereo unspecified) ?
CHT allo act: inactive; proCasp7 act: 0; proCasp3 act: 6; CHT block: inactive; CHT inh conf: 47%*; HEK293 MPD ctr: inactive

What do the screens show for `COc1ccccc1NS(=O)(=O)c1ccc(C(=O)N2CCN(c3ccccn3)CC2)cc1`?
proCasp7 act: -5; proCasp3 act: 2

What do the screens show for `CCn1c(CNC(=O)c2cccc(C)c2)nnc1SCC(=O)Nc1nnc(C)s1`?
CHT allo act: inactive; proCasp7 act: 2; proCasp3 act: -2; CHT block: inactive

How did COc1cccc(C2/C(=C(\O)c3ccc4c(c3)OCCO4)C(=O)C(=O)N2c2nnc(C)s2)c1 (stereo unspecified) do in these assays?
CHT allo act: inactive; proCasp7 act: -9; proCasp3 act: -6; CHT block: -5.7*; CHT inh conf: inactive; HEK293 MPD ctr: inactive

How did S=c1nc(-c2cc(Cl)cc(Cl)c2)[nH][nH]1 do in these assays?
CHT allo act: inactive; proCasp7 act: -9; proCasp3 act: 0; CHT block: -5.8*; CHT inh conf: 32%*; HEK293 MPD ctr: inactive

Results for CCc1c(-c2ccccc2)nc2sc3c(c2c1N)CCCC3 ?
CHT allo act: inactive; proCasp7 act: 7; proCasp3 act: 0; CHT block: inactive
